Results published in ChEMBL document CHEMBL4513216, “Probing the Open Global Health Chemical Diversity Library for Multistage-Active Starting Points for Next-Generation Antimalarials” (ACS Infect Dis, 2020).

Assay: Toxicity liver stage against HepG2, at 10uM
Format: cell-based
Design: test concentration 10 uM, cell line HepG2-A16-CD81EGFP
Conditions: human, HepG2-A16-CD81EGFP cells; read-out: INHIBITION
Method in brief: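 Uninfected HepG2-A16-CD81EGFP cells, 3 × 10^3 per well, 1536-well, plated on prespotted compound at 10 μM final, parasite-free screening media added to match infected plates; puromycin 10 μM positive, DMSO 0.5% negative; run in parallel with 48 h PbLuc assay at 37 °C, 5% CO2; viability by CellTiter-Glo luminescence, normalized to controls.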

SMILES | cytotoxicity at 10 µM [%]
CC(C)Cc1cc(CC2(NCc3ccccc3Cl)COC2)no1 | -7.55
Cc1cccnc1CNC[C@H]1Cn2cc(-c3ccccc3)nc2CO1 | -2.56
O=C(NCCc1ccncc1)c1cccnc1OCC(F)(F)F | 5.03
O=C(c1cn(Cc2ccccc2)c2ncccc12)N1CCOCC1 | -0.142
CCOCC(=O)NCCc1nc(C)cc(C(F)(F)F)n1 | -1.21
COC(CNC(=O)C1CC1)c1ccc(C)s1 (centres undefined) | -3.08
CN1C(Cn2cccn2)C[C@@H]2CN(Cc3nccs3)CC[C@@H]21 (some centres undefined) | 3.8
CN1CCc2cc(C(CNS(=O)(=O)c3cccs3)N3CCCC3)ccc21 (centres undefined) | 2.66
COC(=O)c1ccc(OC)c(Cn2cc(Br)cn2)c1 | 3.05
O=C1CC(c2ccncc2)c2c(sc3c2CCCC3)N1 (centres undefined) | 5.57
Cc1cc(N(C)C)nc(C2COCCN2Cc2nccn2C)n1 (centres undefined) | -3.43
CCC(=O)N1CCC(c2nc(N3CCCC3)ncc2S(C)(=O)=O)CC1 | 3.86
O=C(c1cncs1)N1CCc2[nH]nc(Nc3ccccc3)c2C1 | 8.26
COc1ccc(CN(C)CC2(O)CCNC2)cc1 (centres undefined) | -1.68
CN1CCCC(c2ccnc(C(=O)NC3CC3)c2)C1 (centres undefined) | -29.5
CCCC(=O)N1CCCCC1c1nccc(C)n1 (centres undefined) | -21
NC(=O)C1(c2cnccn2)CCCN1Cc1ccc(F)c(F)c1 (centres undefined) | -14
CCN1CCN(Cc2c(C3CCCC3)[nH]c3ncccc23)CC1 | 13.1
CN(Cc1ccc(F)cc1)CC1(O)CCN(C(=O)c2cccs2)C1 (centres undefined) | -12.6
c1ccc(OCCN2CCC(c3nnc(-c4cccnc4)o3)CC2)cc1 | -27.9
Cc1ncoc1C(=O)N1CC[C@@H](O)[C@@H](O)[C@H](N2CCC(F)(F)CC2)C1 | 2.3
Cn1cccc1C(=O)N1CCC(O)(CN2CCc3ccccc3C2)C1 (centres undefined) | 3.77
Cc1ccccc1-c1cncc(C2CCN(C(=O)CN(C)C)CC2)n1 | 3.88

SMILES | cytotoxicity at 10 µM [%]
CN1CCCC(Cc2cncc(C(=O)NCC3CC3)c2)C1 (centres undefined) | -3.99
COc1cccc([S+]([O-])CC(=O)NCc2cc(F)cc(F)c2)c1 (centres undefined) | -0.491
CCCc1c(C(=O)N2CCN(c3nccc(OC)n3)CC2)cnn1C | 17.2
CCc1noc(CN2CCN(C(=O)OC(C)(C)C)C(C)C2)n1 (centres undefined) | 2.53
O=C1CCCN1CCCN1CCCC(Cn2cncn2)C1 (centres undefined) | -1.82
CCN(Cc1ccoc1)c1ncc(S(N)(=O)=O)s1 | 5.73
CC(NC(=O)N1CCc2sccc2C1)c1nncn1C (centres undefined) | -8.6
O=C(c1cc2c([nH]c1=O)CCC2)N1CCCC1c1ccc(F)cc1 (centres undefined) | -6.14
CC(=O)N1CCC(c2nc(Cc3ccccc3)no2)C1 (centres undefined) | 5.15
Cc1cc(C(=O)NC2(c3cccc(F)c3)CCOCC2)no1 | 1.42
COc1ccsc1C(=O)N1CCCC1c1c(C)nn(C)c1OC (centres undefined) | -0.561
COc1cccc2c1N(Cc1nc3c(cnn3C)c(=O)[nH]1)CCC2 | -4.15
Cc1noc(C)c1CNc1cccc(C(=O)N2CCCC(O)C2)c1 (centres undefined) | -6.08
CS(=O)(=O)CCCN1CCOC2(CCc3ccccc32)C1 (centres undefined) | -5.14
Cc1cc(=O)n(C)cc1NC(=O)NCc1cccc(F)c1 | -5.3
OC(CN(Cc1ccccc1)Cc1cscn1)c1ccco1 (centres undefined) | 5.04
CN(C(=O)COC1CCCC1)C1CCN(CC2CCOC2)CC1 (centres undefined) | -9.98
CSCc1cccc(NC(=O)N2CCC(N3CC=CC3)C2)c1 (centres undefined) | -1.83
NC(=O)CN1CCCC1c1ccccc1Br (centres undefined) | 4.01
COc1ccnc(N(C)Cc2ccccc2O)n1 | 2.29
CNC(=O)c1ccc(Cn2ccnc2S(C)(=O)=O)cc1 | -3.83
O=C(NCC1(Sc2ccccc2)CC1)c1c[nH]nn1 | -17.9
O=C(c1ccc2c(c1)CCO2)N1CCN(c2ncccn2)CC1 | 8.92

SMILES | cytotoxicity at 10 µM [%]
Cc1cccnc1CSCCCNS(C)(=O)=O | -15.1
N#Cc1ccccc1CN(CC(N)=O)C1CCCC1 | 10.4
CC(C)COC1CCN(S(=O)(=O)Cc2cccc(F)c2)CC1 | -2.11
Cc1cc(CS(=O)(=O)c2ccccc2)no1 | 10.5
CC(C)CS(=O)(=O)CC(=O)N(C)Cc1ccc(OC(F)F)cc1 | 1.13
O=C(c1cc(Cl)cc(Cl)c1)N1CCN(c2nccs2)CC1 | -5.69
COc1cccc2c1OCC(NC(=O)NCc1cccs1)C2 (centres undefined) | -11
CC(C)CNC(=O)C1=NOC2(CCN(Cc3cccc(C#N)c3)C2)C1 (centres undefined) | 8.37
COCCC1COC2(CCN(C(=O)c3cccn3C)CC2)C1 (centres undefined) | -80.7
COCCO[C@H]1CCN(C(=O)c2cnccn2)[C@H]1Cc1ccncc1 | -70.3
CN1CCN(Cc2ccncc2)Cc2cccnc21 | -72.7
COCc1cnc2n1CCN(C(=O)c1ocnc1C)C2C (centres undefined) | -1.91
O=c1cc(Cn2cncn2)nc2n1CCCN(Cc1ccoc1)C2 | 3.37
CC(C)Nc1nc(N2CCOCC2)nc2c1CN(CC(=O)N(C)C)CC2 | 7.77
O=C(N1CCCC1)N1CCN(CC2CC2)c2ncccc2C1 | 6.51
Fc1cccc(CN2CCO[C@H]3[C@@H](OCc4ccccn4)CC[C@@H]32)c1 | -0.902
O=c1[nH][nH]cc1-c1ccnc(NCCc2ccc(F)cc2)n1 | 3.44
CC(C)NC(=O)NCc1cc(-c2ccco2)n(CC(F)(F)F)n1 | -12.8
CC(C)[C@H](NS(C)(=O)=O)C(=O)NCc1cc(-c2ccccc2)nn1C | -7.88
CCn1c(CC2CCN(C(=O)C3CC(C(C)C)=NO3)CC2)nn(C)c1=O (centres undefined) | 3.72
c1ccc(SCCN2CCCC(Cn3ccnc3)C2)cc1 (centres undefined) | 2.92
Cc1ccc(N2CCC(c3cc(Cc4ccccc4)n[nH]3)CC2)nn1 | 3.53
COc1ccccc1CN1C(=O)O[C@@H]2CN(c3nc(C)cnc3C)C[C@@H]21 | 1.06

SMILES | cytotoxicity at 10 µM [%]
CCn1ccnc1CN(C)C1CCCN(CCCc2ccccc2)C1 (centres undefined) | 7.35
COCCn1ccnc1C1CCCN(C(=O)CSc2nnc(C)o2)C1 (centres undefined) | -4.3
CCN(CC)C(=O)[C@@H]1C[C@@H](NC(=O)c2cccn2C2CC2)CN1C | -5.94
COC(C)(C)CNC(=O)C1CCC(=O)N(C2CCCC2)C1 (centres undefined) | -6.52
CCN(Cc1noc(CC(C)C)n1)C[C@]1(O)CCCN2CCCC[C@@H]21 | -6.91
c1cncc(CN2CCCC(Nc3ncnc4c3CCNCC4)C2)c1 (centres undefined) | 4.42
CS(=O)(=O)N1CC[C@]2(O)CCN(c3ccnc(N)n3)C[C@@H]2C1 | 21
CC(=O)Nn1c(C)cc(CN2CCCN(Cc3ccncc3)CC2)c1C | 5.63
CN(Cc1ccccc1)c1ncccc1CNC1CCCC1 | -8.8
COCC(=O)N1CCC(C(=O)N(C)CCCc2nccn2C)CC1 | -1.81
COc1cnc(N2CCN(C)CC2)nc1-c1ccnn1C | 0.868
CC(=O)NCC1CCCN(Cc2nc(Cc3ccccc3F)no2)C1 (centres undefined) | -11.1
Cc1cnc(NCCCN2CCCCC2CO)nc1 (centres undefined) | -7.17
Nc1cc(-c2cc[nH]n2)nc(N2CCCC2)n1 | 1.56
Cc1ccsc1-c1nccn1CCN1CCCOC1=O | -4.68
CCOc1ccccc1OCCN(C)Cc1nccn1C | -3.8
COCc1ncc(CN(Cc2ccco2)C(C)C(C)C)cn1 (centres undefined) | -0.0832
CCCN1CCCn2nc(CNS(=O)(=O)c3ccc(F)cc3)cc2C1 | -8.57
CN1CCN(Cc2ccccc2Oc2nccc3occc23)CC1 | 5.83
NCC1Cc2cc(-c3nccc(N4CCC(O)CC4)n3)cc(F)c2O1 (centres undefined) | 14.2
CN(C)c1nc2n(c(=O)n1)CCN2C(=O)Nc1ccccc1 | 4.73
CS(=O)(=O)N1CCC(c2nnc(CN3CCCC3)n2C2CC2)CC1 | -6.6
Cc1cc2ccccc2n1CCC(=O)NCc1ncc[nH]1 | 4.37

SMILES | cytotoxicity at 10 µM [%]
N#Cc1ccc(CNCCn2cccn2)c(F)c1 | -4.22
COCCOc1ccc(C(=O)N2CCCC(n3cncn3)C2)cn1 (centres undefined) | -11.7
O=C(CCNc1ncccn1)NCCOc1ccc2c(c1)CCC2 | -4.54
Cc1cc(C)n(CC2CN(CCOc3cccc(C#N)c3)CCO2)n1 (centres undefined) | -10.9
Cc1ccc(-c2cc(CNC(=O)N3CCOC(C)C3)on2)cc1 (centres undefined) | -6.09
Cc1noc(C(C)N2CCN(CCCN3CCCC3=O)CC2)n1 (centres undefined) | -2.73
CCc1noc(C(C)N2CCN(Cc3nc(C)c(C)o3)CC2)n1 (centres undefined) | -1.71
CC1CCCN(C(=O)CCc2cccnc2)C1 (centres undefined) | -3.4
Cn1nccc1C1CCN(CC(O)c2cccc(F)c2)CC1 (centres undefined) | -11.8
CN(c1ccc(C(C)(C)C)cc1)S(=O)(=O)c1cc(C(=O)O)cs1 | -6.19
CC(C)c1cc(NC(=O)CN2CCNC(=O)C2)on1 | -11.6
O=S(=O)(CCNC1CCc2ncnn2C1)c1ccccc1 (centres undefined) | -5.58
CN(C)c1ncc(-c2cncnc2)c(C2CNCCO2)n1 (centres undefined) | 1.69
O=C(C[C@@H]1COC[C@H]2CN(C3CCCC3)C[C@@H]12)NCc1cccnc1 | 6.84
Cn1cc(CN2CCc3ccc(=O)n(Cc4ccncc4)c3CC2)cn1 | 3.97
CN(C)c1ncnc2c1CCN(C(=O)c1cccnc1)CC2 | -79.8
O=C(Nc1cccc(CNCc2cccs2)c1)C1CC1 | -8.3
Cc1cc(CN2C[C@@H]3COC[C@]3(CNC(=O)c3ccco3)C2)no1 | -71.1
O=C(C1CC(F)(F)C1)N1C[C@@H]2CN(CC3CCCC3)CCO[C@@H]2C1 | -8.02
CC(C)N(C)Cc1cncc2c1CCN(Cc1ccoc1)C2 | -109
O=c1[nH]c2cn(-c3cccc(F)c3)c(=O)n2n1Cc1ccccc1Cl | 4.9
CC(C)(C)C(N)C1=NC(=C2N=CN=N2)NO1 (centres undefined) | -16.9
